Measured values from different studies.
Each line is one published result; the experiments were not run side by side.
Method: competition with immobilised ligand
RPS6KA6 N-terminal kinase domain: Ribosomal protein S6 kinase alpha-6, N-terminal kinase domain (RPS6KA6, Homo sapiens, UniProt Q9UK32)
RPS6KA6 C-terminal kinase domain: Ribosomal protein S6 kinase alpha-6, C-terminal kinase domain (RPS6KA6, Homo sapiens, UniProt Q9UK32)

The remaining binding of `COc1ncc2cc3ccccc3nc2c1C#N` is reported as 100% (RPS6KA6 N-terminal kinase domain; cell-free assay; 5 µM).
With `COc1cnc(Nc2cccc(S(N)(=O)=O)c2)nc1N1CCN(c2ccccc2)C(=O)C1` the remaining binding was 79% (RPS6KA6 N-terminal kinase domain; binding; 1 µM).
The remaining binding of `O=C(c1ccc(Nc2ncc(Cl)c(-c3ccc(Cl)s3)n2)cc1)N1CCC(N2CCCC2)CC1` is reported as 41% (RPS6KA6 N-terminal kinase domain; binding; 1 µM).
For `CN([C@@H]1CCc2c(CC(=O)O)c3ccccc3n2C1)S(=O)(=O)c1ccc(F)cc1`, the remaining binding was 100% (RPS6KA6 C-terminal kinase domain; cell-free assay; 1 µM).
`CN(C)c1nccc(-c2cnn3ncccc23)n1` has a remaining binding of 100% (RPS6KA6 C-terminal kinase domain; binding; 1 µM).
`O=C(NCC1CCOCC1)c1n[nH]cc1NC(=O)c1c(F)cccc1F` has a remaining binding of 41% (RPS6KA6 N-terminal kinase domain; binding; 1 µM).
For `CC1CCCN1c1nccc(-c2cnn3ncccc23)n1` (stereo not shown), the remaining binding was 99% (RPS6KA6 N-terminal kinase domain; binding; 1 µM).
`c1cncc(-c2cccc(Nc3nccc(NC4CCCCC4)n3)c2)c1` gave a remaining binding of 87% (RPS6KA6 C-terminal kinase domain; binding; 10 µM).
With `CNC(=O)[C@@H]1CC[C@@H](n2c(-c3ccc4cnccc4c3)nc3ccc(C(=O)NCc4cccc(C(N)=O)c4)cc32)C1` the remaining binding was 100% (RPS6KA6 N-terminal kinase domain; binding; 1 µM).
The remaining binding of `Cc1cnn2ncc(-c3ccnc(N(C)C)n3)c2c1` is reported as 82% (RPS6KA6 N-terminal kinase domain; binding; 1 µM).
`FC(F)(F)Oc1cccc(-c2cnc3ccc(-c4ccncc4)nn23)c1` has a remaining binding of 64% (RPS6KA6 N-terminal kinase domain; binding; 5 µM).
With `Nc1ncc2c(n1)-c1c([nH]c3ccc(C#CC4CC4)cc13)CCCC2` the remaining binding was 91% (RPS6KA6 C-terminal kinase domain; binding; 1 µM).
With `O=C(NCCCN1CCOCC1)c1ccc(Nc2nccc(-c3cc4ccccc4s3)n2)cc1` the remaining binding was 67% (RPS6KA6 N-terminal kinase domain; binding; 1 µM).
The remaining binding of `CCCCN(CCCC)C(=O)CN1C[C@@H](c2cc(OC)c3c(c2)OCO3)[C@H](C(=O)O)[C@H]1CC(C)(C)CCC` is reported as 96.6% (RPS6KA6 N-terminal kinase domain; cell-free assay; 1 µM).
`CN(C)c1nccc(-c2cnc3ncccn23)n1` has a remaining binding of 69% (RPS6KA6 N-terminal kinase domain; binding; 1 µM).
With `Cn1nc(C(F)(F)F)cc1-c1cnc(N2CCc3cc(S(=O)(=O)Nc4c(F)cc(Cl)cc4F)cc(N4CCCC4=O)c32)nc1` the remaining binding was 85% (RPS6KA6 N-terminal kinase domain; cell-free assay; 1 µM).
With `N[C@@H]1CCN(c2nccc(-c3cnn4ncccc34)n2)C1` the remaining binding was 100% (RPS6KA6 N-terminal kinase domain; binding; 1 µM).
With `CN(C)C(=O)Cn1cc(-c2nc(C3(c4ccc(-c5cnc(N)nc5)cc4)CC3)no2)cn1` the remaining binding was 83% (RPS6KA6 N-terminal kinase domain; cell-free assay; 1 µM).
`CCN1CCN(Cc2ccc(C(=O)Nc3ccc(C)c(Oc4ccc5c(c4)CC(=O)N5)c3)cc2C(F)(F)F)CC1` gave a remaining binding of 100% (RPS6KA6 N-terminal kinase domain; binding; 1 µM).
For `NS(=O)(=O)c1cc(NC(=O)C2(c3ccccc3Cl)CC2)ccc1Oc1cccc(Cl)c1`, the remaining binding was 100% (RPS6KA6 N-terminal kinase domain; cell-free assay; 1 µM).
With `Cc1cnc(Nc2ccc(C(=O)N3CCC(N4CCCC4)CC3)cc2)nc1-c1cc2ccccc2s1` the remaining binding was 72% (RPS6KA6 C-terminal kinase domain; binding; 1 µM).
With `CN(C)c1ncc(F)c(-c2cnn3ncccc23)n1` the remaining binding was 98% (RPS6KA6 C-terminal kinase domain; binding; 1 µM).
For `COc1cc(-c2cn(C3CCc4ccccc4N(CC(F)(F)F)C3=O)nn2)ccc1-n1ccc(C)n1` (stereo not shown), the remaining binding was 81% (RPS6KA6 N-terminal kinase domain; cell-free assay; 1 µM).
With `COc1cnc(Nc2cccc(S(N)(=O)=O)c2)nc1N1CCN(c2ccccc2)CC1` the remaining binding was 69% (RPS6KA6 C-terminal kinase domain; binding; 1 µM).
With `O=C(c1ccc(Nc2nccc(-c3cc4ccccc4s3)n2)cc1)N1CCC(N2CCCC2)CC1` the remaining binding was 63% (RPS6KA6 C-terminal kinase domain; binding; 1 µM).
The remaining binding of `CN(c1nccc(-c2cnn3ncccc23)n1)C1CC1` is reported as 100% (RPS6KA6 C-terminal kinase domain; binding; 1 µM).
For `O=C(NCCCN1CCOCC1)c1ccc(Nc2ncc(Cl)c(-c3ccc(Cl)s3)n2)cc1`, the remaining binding was 85% (RPS6KA6 C-terminal kinase domain; binding; 1 µM).
`C[C@@H]1CN(c2cc(-c3nn(C)c4ccc(OC5(C)CC5)cc34)ncn2)C[C@H](C)O1` has a remaining binding of 79% (RPS6KA6 C-terminal kinase domain; cell-free assay; 1 µM).
`O=C(Nc1c[nH]nc1C(=O)NC1CCNCC1)c1cc(F)cc(F)c1` gave a remaining binding of 100% (RPS6KA6 C-terminal kinase domain; binding; 1 µM).
The remaining binding of `O=C(c1ccc(Nc2ncc(Cl)c(-c3cc4ccccc4s3)n2)cc1)N1CCC(N2CCCC2)CC1` is reported as 46% (RPS6KA6 N-terminal kinase domain; binding; 1 µM).
`Cc1cc(-n2nc(Cc3cc(F)cc(C(F)(F)F)c3)nc2C)ccc1C(N)=O` gave a remaining binding of 89% (RPS6KA6 N-terminal kinase domain; cell-free assay; 1 µM).
